The source of these data is ChEMBL document CHEMBL3576864, “Striatoids A-F, Cyathane Diterpenoids with Neurotrophic Activity from Cultures of the Fungus Cyathus striatus” (J Nat Prod, 2015).

For assay [1], the system named is PC-12. Kind of assay: Effect on neurite outgrowth in rat PC12 cells at 10 to 40 uM after 48 hrs by inverted microscopic analysis. Format: functional, cell-based. In a few lines: (§1)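 PC-12 cells grown in F-12 (Ham) with 10% heat-inactivated HS, 5% FBS, penicillin/streptomycin, 37 °C, 5% CO2. Seeded on poly-L-lysine wells (2 × 10^4 cells/mL), 24 h. Switched to low serum (1% HS, 0.5% FBS), then dosed 10–40 μM with NGF 20 ng/mL (vehicle 0.1% DMSO), triplicate wells, 48 h. Phase-contrast scoring: ≥100 cells in each of five random fields; neurite ≥ one cell body = positive, as % of cells.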

Assay [2] relates to PC-12. The experiment in a line: Neurotrophic activity in rat PC12 cells assessed as enhancement of NGF-induced neurite outgrowth after 48 hrs by inverted microscopic analysis. Format: functional, cell-based. In a few lines:
as §1

The source made the active and inactive calls. The rule behind the calls is not given here.

Regarding `CC(=O)O[C@@H]1C2=CC[C@@H]3C4=C(C(C)C)C[C@H](O)[C@]4(C)CC[C@@]3(C)[C@H]3O[C@@H]4OC[C@@]1(O)[C@H](O)[C@]4(O)[C@H]23`, the result in assay [1] was inactive. Also, the Activity entry in assay [2] was “Dose-dependent effect”.
With `CC(C)C1=C2[C@H]3CC=C4[C@@H]5O[C@]6(O)[C@@]7(O)[C@@H](OC[C@]6(O)O5)O[C@@H]([C@@H]47)[C@]3(C)CC[C@@]2(C)[C@@H](O)C1`, the result in assay [1] was inactive. The Activity entry in assay [2] is “Dose-dependent effect”.
For the compound `CC(C)C1=C2[C@H]3CC=C4[C@H]5O[C@H]6CO[C@H]7O[C@@H]([C@@H]4[C@@]7(O)[C@@]6(O)O5)[C@]3(C)CC[C@@]2(C)[C@@H](O)C1`, in assay [1], the result was inactive. In addition, the Activity result in assay [2] is “Dose-dependent effect”.
Regarding `CO[C@H]1O[C@@]2(O)[C@H](O)CO[C@H]3O[C@H]4[C@@H]([C@@H]1CC[C@@H]1C5=C(C(C)C)C[C@H](O)[C@]5(C)CC[C@]14C)[C@]32O`, the result in assay [1] was inactive. Further, the Activity result in assay [2] was “Dose-dependent effect”.
The corresponding values for `CC(=O)O[C@@H]1[C@H]2CC[C@@H]3C4=C(C(C)C)C[C@H](O)[C@]4(C)CC[C@@]3(C)[C@H]3O[C@@H]4OC[C@@]1(O)[C@H](O)[C@]4(O)[C@H]23` are “inactive” and “Dose-dependent effect”.
Taken in the same sequence, the figures for `CC(C)C1=C2[C@H]3CC=C4[C@@H](O)[C@@]5(O)CO[C@H]6O[C@@H]([C@@H]4[C@@]6(O)[C@H]5O)[C@]3(C)CC[C@@]2(C)[C@@H](O)C1` were “inactive” and “Dose-dependent effect”.
